Data set [1] can be described thus: Toxicity in NMRI mouse infected with Helicobacter pylori SS1 assessed as change in body weight at 10 to 20 mg/100g, po administered daily via gavage for 8 days starting from 1 week post-infection. It counts as organism-based. Particulars: in vivo. In short, it runs like this: (§1)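 Female 6-week-old SPF NMRI mice infected orogastrically with Hp SS1 on days 1 and 3. Compound in 5–10% DMSO/olive oil (100 μL) given by daily oral gavage for 8 days from day 8. Body weight and appetite were monitored during treatment; infected controls received vehicle alone.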

The nature of data set [2]: Toxicity in NMRI mouse infected with Helicobacter pylori SS1 assessed as change in appetite at 10 to 20 mg/100g, po administered daily via gavage for 8 days starting from 1 week post-infection. Format: organism-based. Particulars: in vivo. In short, it runs like this:
as §1

Data set [3] addresses T1, Flavodoxin (Helicobacter pylori (strain ATCC 700392 / 26695) (Campylobacter pylori)) (UniProt O25776).
T1 sequence (whole entry): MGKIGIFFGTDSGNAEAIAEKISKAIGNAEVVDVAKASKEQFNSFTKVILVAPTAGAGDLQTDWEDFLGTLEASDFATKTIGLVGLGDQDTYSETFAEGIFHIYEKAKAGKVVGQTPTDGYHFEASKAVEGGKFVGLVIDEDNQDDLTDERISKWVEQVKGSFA
The data set is described as follows: Inhibition of flavodoxin in Helicobacter pylori SS1 assessed as reduction in bacterial growth measured after 48 hrs by resazurin staining-based microdilution method. In short, it runs like this:
(§2)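 Broth microdilution in brain heart infusion with 4% FBS. Inoculum diluted to OD600 0.01. Two-fold dilutions from a DMSO stock cover 64–0.031 μg/mL, with DMSO ≤1% v/v. Incubated 48 h at 37 °C under microaerophilic conditions. MIC is the lowest concentration giving complete growth inhibition, read by resazurin colour change and confirmed by spotting on blood agar. Run twice in triplicate.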
On the technique in general: Resazurin is reduced to fluorescent resorufin, in cell work by metabolically active cells.

The nature of data set [4]: Therapeutic index, ratio of MCC50 for human HeLa cells to MIC for inhibition of flavodoxin in Mnz-resistant Helicobacter pylori NCTC 11637 ATCC 43504 assessed as reduction in bacterial growth. Format: toxicity. Particulars: read-out: TI. In short, it runs like this: (§3)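 TI is MCC50/MIC. For MCC50, HeLa cells (30 000/well, DMEM with 10% FBS) were exposed to compound at 25–1000 μM final. Viability by XTT at 450/650 nm; MCC50 is the concentration giving 50% lysis from viability curves. Run twice in triplicate.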

The subject of the next data set is Staphylococcus aureus. The data set is described as follows: Effect on growth of Staphylococcus aureus ATCC 1228 after 48 hrs by resazurin-dye based microdilution assay. It counts as organism-based.
Data set [5] concerns the target T1, Flavodoxin (Helicobacter pylori (strain ATCC 700392 / 26695) (Campylobacter pylori)). The data set is described as follows: Inhibition of flavodoxin in Mnz-resistant Helicobacter pylori NCTC 11637 ATCC 43504 assessed as reduction in bacterial growth measured after 48 hrs by resazurin staining-based microdilution method. Particulars: Helicobacter pylori NCTC 11637 = CCUG 17874 = ATCC 43504. The method, boiled down: as §2

For data set [6] the target is unchanged. The experiment in a line: Inhibition of flavodoxin in Helicobacter pylori ATCC 700392 26695 assessed as reduction in bacterial growth measured after 48 hrs by resazurin staining-based microdilution method. Particulars: Helicobacter pylori 26695. In short, it runs like this:
as §2

A short description of data set [7]: Toxicity in NMRI mouse assessed as change in body weight at 10 to 20 mg/100g, po administered daily via gavage for 8 days. Format: organism-based. Particulars: in vivo, 192 h.
The subject of the next data set is Escherichia coli. The experiment in a line: Effect on growth of Escherichia coli DH5[alpha] after 48 hrs by resazurin-dye based microdilution assay. It counts as organism-based.
Data set [8] is described as follows: Therapeutic index, ratio of MCC50 for human HeLa cells to MIC for inhibition of flavodoxin in Helicobacter pylori SS1 assessed as reduction in bacterial growth. It counts as toxicity. Particulars: HeLa cells versus Helicobacter pylori SS1, read-out: TI. In short, it runs like this: as §3
Data set [9] deals with Helicobacter pylori. The data set is described as follows: Antibacterial activity against Helicobacter pylori SS1 infected in NMRI mouse assessed as reduction in gastric colonization at 10 mg/100g, po administered daily via gavage for 8 days starting from 1 week post-infection and measured 8 days post-last dose. It counts as functional, organism-based. The method, boiled down: (§4)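 Female 6-week-old SPF NMRI mice, seven per condition, infected orogastrically on days 1 and 3 with 100 μL Hp SS1 (5 × 10^8 CFU/mL). From day 8, 100 μL compound in 5–10% DMSO/95–90% olive oil by daily oral gavage for 8 days. Infected controls got vehicle. Killed day 24; stomach homogenates plated 5 days at 37 °C microaerophilic; CFU/g tissue versus control. Mann-Whitney U and unpaired t tests, p ≤ 0.05.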

Data set [10] addresses T1, Flavodoxin (Helicobacter pylori (strain ATCC 700392 / 26695) (Campylobacter pylori)). The experiment in a line: Binding affinity to Helicobacter pylori flavodoxin by thermal upshift assay.
The nature of data set [11]: Therapeutic index, ratio of MCC50 for human HeLa cells to MIC for inhibition of flavodoxin in Helicobacter pylori ATCC 700392 26695 assessed as reduction in bacterial growth. Format: toxicity. Particulars: HeLa cells versus Helicobacter pylori ATCC 700392 26695, read-out: TI. The method, boiled down:
as §3

In data set [12] the target is T1, Flavodoxin (Helicobacter pylori (strain ATCC 700392 / 26695) (Campylobacter pylori)). The experiment in a line: Binding affinity to Helicobacter pylori flavodoxin by isothermal titration calorimetric method. For orientation: Isothermal titration calorimetry measures the heat released or taken up as one component is titrated into another.
Data set [13] has as its system Helicobacter pylori. The data set is described as follows: Antibacterial activity against Helicobacter pylori SS1 infected in NMRI mouse assessed as bacterial eradication at 10 mg/100g, po administered daily via gavage for 8 days starting from 1 week post-infection and measured 8 days post-last dose. It counts as functional, organism-based. In short, it runs like this: as §4

Data set [14] is described as follows: Cytotoxicity against human HeLa cells assessed as reduction in cell viability by XTT assay. It counts as cell-based. Particulars: read-out: MCC50. In short, it runs like this: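 HeLa cells grown in DMEM with 10% FBS, penicillin and streptomycin at 37 °C, 5% CO2; 30 000 cells/well. XTT viability read at 450 and 650 nm. MCC50 (50% lysis) came from viability-versus-concentration curves. Two experiments, each in triplicate.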
A general note: Tetrazolium assays rely on reduction of a dye to a coloured formazan, in cell work by metabolically active cells.

Data set [15] can be described thus: Therapeutic index, ratio of MCC50 for human HeLa cells to MIC for inhibition of flavodoxin in clarithromycin/metronidazole-resistant Helicobacter pylori isolate 6 assessed as reduction in bacterial growth. It counts as toxicity. Particulars: read-out: TI. The method, boiled down: as §3
For data set [16], the target named is T1, Flavodoxin (Helicobacter pylori (strain ATCC 700392 / 26695) (Campylobacter pylori)). The data set is described as follows: Inhibition of flavodoxin in metronidazole-resistant Helicobacter pylori isolate 2 assessed as reduction in bacterial growth measured after 48 hrs by resazurin staining-based microdilution method. In short, it runs like this:
(§5)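 Clinical isolates from gastric biopsies of patients who failed ≥2 therapies; resistance classified by EUCAST breakpoints. […] Read by resazurin colour change as the lowest concentration giving complete growth inhibition.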

The target is the same in data set [17]. The data set is described as follows: Inhibition of flavodoxin in clarithromycin/metronidazole-resistant Helicobacter pylori isolate 4 assessed as reduction in bacterial growth measured after 48 hrs by resazurin staining-based microdilution method. The method, boiled down:
as §5

The target is the same in data set [18]. The data set is described as follows: Inhibition of flavodoxin in rifampicin-resistant Helicobacter pylori isolate 5 assessed as reduction in bacterial growth measured after 48 hrs by resazurin staining-based microdilution method. In short, it runs like this: as §5
Data set [19] in a line: Therapeutic index, ratio of MCC50 for human HeLa cells to MIC for inhibition of flavodoxin in clarithromycin/metronidazole-resistant Helicobacter pylori isolate 4 assessed as reduction in bacterial growth. Format: toxicity. Particulars: read-out: TI. The method, boiled down:
as §3

Data set [20] concerns the target T1, Flavodoxin (Helicobacter pylori (strain ATCC 700392 / 26695) (Campylobacter pylori)). The data set is described as follows: Inhibition of flavodoxin in clarithromycin/metronidazole-resistant Helicobacter pylori isolate 6 assessed as reduction in bacterial growth measured after 48 hrs by resazurin staining-based microdilution method.
Data set [21] can be described thus: Therapeutic index, ratio of MCC50 for human HeLa cells to MIC for inhibition of flavodoxin in metronidazole-resistant Helicobacter pylori isolate 2 assessed as reduction in bacterial growth. Format: toxicity. Particulars: read-out: TI. The method, boiled down:
as §3

Data set [22] in a line: Therapeutic index, ratio of MCC50 for human HeLa cells to MIC for inhibition of flavodoxin in metronidazole-resistant Helicobacter pylori isolate 1 assessed as reduction in bacterial growth. Particulars: read-out: TI. It counts as toxicity. In short, it runs like this: as §3
For data set [23], the target named is T1, Flavodoxin (Helicobacter pylori (strain ATCC 700392 / 26695) (Campylobacter pylori)). The experiment in a line: Inhibition of flavodoxin in metronidazole-resistant Helicobacter pylori isolate 1 assessed as reduction in bacterial growth measured after 48 hrs by resazurin staining-based microdilution method. The method, boiled down: as §5
Data set [24] can be described thus: Therapeutic index, ratio of MCC50 for human HeLa cells to MIC for inhibition of flavodoxin in metronidazole-resistant Helicobacter pylori isolate 3 assessed as reduction in bacterial growth. Format: toxicity. Particulars: read-out: TI. The method, boiled down: as §3
Data set [25] in a line: Therapeutic index, ratio of MCC50 for human HeLa cells to MIC for inhibition of flavodoxin in rifampicin-resistant Helicobacter pylori isolate 5 assessed as reduction in bacterial growth. It counts as toxicity. Particulars: read-out: TI. In short, it runs like this:
as §3

The structures appear in SMILES notation. Values after ≈ are worked out from the molar mass of the structure shown. Active and inactive are the calls of the source. No cut-off for these calls is given here.

Take `O/N=C1\Cc2cc(Cl)cc(Cl)c2OC1c1ccc(F)cc1` (stereo unspecified): the Activity result (in data set [1]; in [2]; in the data set with Staphylococcus aureus; in data set [7]; in the data set on Escherichia coli) was “Non-Toxic” each time. Further, the MIC in data set [3] came to 12 µM (≈ 3.91 µg/mL); in data set [5], 6.1 µM (≈ 1.99 µg/mL); in [6], 6.1 µM (≈ 1.99 µg/mL). The selectivity ratio in [4] was found to be 19; in [8] it was 10; in data set [11] it was 19. In addition, the outcome (with Helicobacter pylori [9]; in [10]; in [12]) was Active. Besides, the outcome in the data set with Helicobacter pylori [13] was inactive. In addition, in data set [14], the CC50 worked out at 117 µM.

Take `COc1ccc(CSc2cc(Cl)c(N)c3nonc23)cc1`: the Activity entry (in [1]; in [2]; in the data set on Staphylococcus aureus; in [7]; in the data set with Escherichia coli) was “Non-Toxic” throughout. The selectivity ratio in [15] was 322; in [4], greater than 85; in data set [8], greater than 170; in data set [19], 80; in data set [11], greater than 170; in [21], 322. In addition, the selectivity ratio in [22] came to 161; in data set [24] it was 10; in data set [25], 40. In addition, the figures for the MIC in data set [3], in data set [5] and in data set [6] were 5.9 µM (≈ 1.9 µg/mL), 11.8 µM (≈ 3.8 µg/mL) and 5.9 µM (≈ 1.9 µg/mL), respectively. Moreover, the inhibition entry in data set [16], in data set [17], in [18], in [20] and in [23] was “Active” throughout. Also, the result in [10] and in data set [12] was Active. Besides, the CC50 in [14] is greater than 1000 µM.

Values taken from ChEMBL document CHEMBL4364284, “Design, Synthesis, and Efficacy Testing of Nitroethylene- and 7-Nitrobenzoxadiazol-Based Flavodoxin Inhibitors against Helicobacter pylori Drug-Resistant Clinical Strains and in Helicobacter pylori-Infected Mice” (J Med Chem, 2019).
